Measured values: ChEMBL document CHEMBL4270526, “A novel NAE/UAE dual inhibitor LP0040 blocks neddylation and ubiquitination leading to growth inhibition and apoptosis of cancer cells” (Eur J Med Chem, 2018)
pIC50: −log10 of the molar value. Activity calls are given as the source filed them. The calls are words filed in the database; no cut-off is given here.

Experiments:
A549 = assay: Antiproliferative activity against human A549 cells after 48 hrs by CCK8 assay; format: functional, cell-based; conditions: A549, 48 h
In short: (§1)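 Cells seeded at 6 × 10^3 cells/well and left 12 h at 37 °C, 5% CO2. Medium then replaced with serial compound dilutions, bortezomib as positive control. After 48 h, CCK-8 added for 4 h and absorbance read at 450 nm. Three repeats; IC50 from normalized nonlinear regression of inhibition curves.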

AGS [1] = assay: Antiproliferative activity against human AGS cells after 48 hrs by CCK8 assay; format: functional, cell-based; in short: as §1
K562 = assay: Antiproliferative activity against human K562 cells after 48 hrs by CCK8 assay; format: functional, cell-based; conditions: K562, 48 h; in short: as §1
SK-OV-3 = assay: Antiproliferative activity against human SKOV3 cells after 48 hrs by CCK8 assay; format: functional, cell-based; conditions: SK-OV-3, 48 h; in short: as §1
[2] = Antiproliferative activity against human LO2 cells after 48 hrs by CCK8 assay; format: cell-based, L02; conditions: read-out: LC50
[3] = Selectivity index, ratio of IC50 for human LO2 cells to IC50 for human AGS cells; format: toxicity; conditions: LO2 cells versus AGS cells, read-out: Ratio IC50
[4] = target: SUMO-activating enzyme (Homo sapiens) (UniProt Q9UBE0+Q9UBT2); assay: Inhibition of SAE in human AGS cells assessed as reduction in […]-SUMO conjugation level at 2 to 10 uM after 24 hrs by Western blot analysis; format: cell-based
In short: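 AGS cells given 2, 4, 6, 8 or 10 μM compound or 0.1% DMSO for 24 h, washed in ice-cold PBS and lysed in RIPA on ice. Equal protein loads run by SDS-PAGE: non-reducing for NEDD8/SUMO/Ub conjugates, reducing for p27, NRF2, CDT1 and cleaved caspase-3. Blotted to PVDF with primary antibody overnight at 4 °C and HRP secondary, ECL detection, densitometry. Three repeats.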

AGS [5] = assay: Inhibition of UAE in human AGS cells assessed as reduction in Ubc10-Ub conjugation level at 2 to 10 uM after 24 hrs by Western blot analysis; format: cell-based
In short: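 AGS cells (Ham's F12/10% FBS) exposed to 2, 4, 6, 8 or 10 µM compound, or 0.1% DMSO, for 24 h. RIPA lysates of equal protein run on non-reducing SDS-PAGE. Western blot for Ubc10-Ub or USE1-Ub, with densitometry. Three repeats.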

[6] = target: cAMP-dependent protein kinase catalytic subunit alpha (Homo sapiens) (UniProt P17612); assay: Inhibition of PKAalpha (unknown origin) at 30 uM relative to control
[7] = target: Protein kinase C alpha type (Homo sapiens) (UniProt P17252); assay: Inhibition of PKCalpha (unknown origin) at 30 uM relative to control
[8] = target: Aurora kinase A (Homo sapiens) (UniProt O14965); assay: Inhibition of AurA (unknown origin) at 30 uM relative to control
Sequence of Aurora kinase A (Homo sapiens) (O14965 whole entry): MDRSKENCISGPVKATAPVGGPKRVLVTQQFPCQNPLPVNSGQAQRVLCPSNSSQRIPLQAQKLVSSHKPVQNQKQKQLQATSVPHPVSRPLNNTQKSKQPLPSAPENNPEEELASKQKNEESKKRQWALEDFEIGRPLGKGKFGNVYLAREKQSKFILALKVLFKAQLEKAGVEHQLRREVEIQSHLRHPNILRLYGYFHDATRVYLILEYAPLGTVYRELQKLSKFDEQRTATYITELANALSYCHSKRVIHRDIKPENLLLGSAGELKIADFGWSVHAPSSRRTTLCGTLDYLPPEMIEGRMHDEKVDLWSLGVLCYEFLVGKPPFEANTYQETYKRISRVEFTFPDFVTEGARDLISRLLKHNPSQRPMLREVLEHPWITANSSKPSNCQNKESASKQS

[9] = target: Cyclin-dependent kinase 1 (Homo sapiens) (UniProt P06493); assay: Inhibition of CDK1 (unknown origin) at 30 uM relative to control
Sequence of Cyclin-dependent kinase 1 (Homo sapiens) (P06493 whole entry, looked up): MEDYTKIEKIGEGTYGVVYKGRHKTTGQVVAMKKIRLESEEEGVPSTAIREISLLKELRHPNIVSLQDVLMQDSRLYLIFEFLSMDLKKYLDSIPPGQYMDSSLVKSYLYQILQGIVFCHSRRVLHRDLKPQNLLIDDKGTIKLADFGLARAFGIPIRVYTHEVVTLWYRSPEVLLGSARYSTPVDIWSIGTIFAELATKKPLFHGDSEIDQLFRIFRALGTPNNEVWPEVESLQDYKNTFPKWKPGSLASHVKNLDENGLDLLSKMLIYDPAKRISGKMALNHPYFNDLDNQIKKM

[10] = target: Serine/threonine-protein kinase Chk1 (Homo sapiens) (UniProt O14757); assay: Inhibition of CHK1 (unknown origin) at 30 uM relative to control
Sequence of Serine/threonine-protein kinase Chk1 (Homo sapiens) (O14757 whole entry): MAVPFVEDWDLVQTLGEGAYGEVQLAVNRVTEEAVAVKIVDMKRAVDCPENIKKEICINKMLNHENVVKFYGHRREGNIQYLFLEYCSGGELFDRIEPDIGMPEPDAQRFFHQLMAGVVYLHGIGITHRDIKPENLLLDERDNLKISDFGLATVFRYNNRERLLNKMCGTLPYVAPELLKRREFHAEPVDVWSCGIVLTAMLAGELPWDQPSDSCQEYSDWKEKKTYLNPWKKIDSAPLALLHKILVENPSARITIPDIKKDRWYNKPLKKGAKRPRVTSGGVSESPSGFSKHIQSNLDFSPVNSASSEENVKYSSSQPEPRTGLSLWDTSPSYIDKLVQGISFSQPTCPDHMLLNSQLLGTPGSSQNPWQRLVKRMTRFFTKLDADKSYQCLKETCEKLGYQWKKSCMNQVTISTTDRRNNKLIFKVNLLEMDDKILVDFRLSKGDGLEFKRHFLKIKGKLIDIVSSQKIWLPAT

[11] = target: Serine/threonine-protein kinase Chk2 (Homo sapiens) (UniProt O96017); assay: Inhibition of CHK2 (unknown origin) at 30 uM relative to control
Sequence of Serine/threonine-protein kinase Chk2 (Homo sapiens) (O96017 whole entry): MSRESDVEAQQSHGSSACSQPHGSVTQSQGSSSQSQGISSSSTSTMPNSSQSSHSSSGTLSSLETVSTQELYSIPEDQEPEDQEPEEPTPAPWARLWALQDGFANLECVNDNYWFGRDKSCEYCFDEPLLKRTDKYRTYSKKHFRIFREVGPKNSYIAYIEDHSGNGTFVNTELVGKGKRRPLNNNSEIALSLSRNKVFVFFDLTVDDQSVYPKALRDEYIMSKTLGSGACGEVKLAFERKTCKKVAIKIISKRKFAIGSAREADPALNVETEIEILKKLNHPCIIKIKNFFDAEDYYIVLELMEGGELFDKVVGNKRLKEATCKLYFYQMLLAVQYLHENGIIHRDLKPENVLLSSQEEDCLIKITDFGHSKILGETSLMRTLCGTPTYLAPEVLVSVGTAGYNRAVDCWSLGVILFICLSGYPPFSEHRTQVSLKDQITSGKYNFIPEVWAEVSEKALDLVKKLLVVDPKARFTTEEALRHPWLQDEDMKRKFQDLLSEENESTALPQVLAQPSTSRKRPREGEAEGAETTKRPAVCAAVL

[12] = target: Serine/threonine-protein kinase PLK1 (Homo sapiens) (UniProt P53350); assay: Inhibition of PLK (unknown origin) at 30 uM relative to control
Sequence of Serine/threonine-protein kinase PLK1 (Homo sapiens) (P53350 whole entry): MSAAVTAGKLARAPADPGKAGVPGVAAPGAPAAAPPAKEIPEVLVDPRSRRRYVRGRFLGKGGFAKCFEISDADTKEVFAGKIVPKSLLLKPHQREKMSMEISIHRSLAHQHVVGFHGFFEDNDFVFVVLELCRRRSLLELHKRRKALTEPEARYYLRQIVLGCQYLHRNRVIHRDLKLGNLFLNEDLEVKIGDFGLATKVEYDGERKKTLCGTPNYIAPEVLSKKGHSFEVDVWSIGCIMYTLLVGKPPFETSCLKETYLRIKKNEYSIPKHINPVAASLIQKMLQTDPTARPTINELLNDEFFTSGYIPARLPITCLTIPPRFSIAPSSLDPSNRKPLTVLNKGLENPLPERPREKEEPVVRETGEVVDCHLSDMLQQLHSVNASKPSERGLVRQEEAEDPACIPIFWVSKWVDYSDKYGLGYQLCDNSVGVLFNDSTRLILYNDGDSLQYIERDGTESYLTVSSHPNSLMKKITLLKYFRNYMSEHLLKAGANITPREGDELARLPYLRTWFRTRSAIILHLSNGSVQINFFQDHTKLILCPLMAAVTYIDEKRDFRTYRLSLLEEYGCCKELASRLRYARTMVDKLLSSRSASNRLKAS

[13] = target: RAC-alpha serine/threonine-protein kinase (Homo sapiens) (UniProt P31749); assay: Inhibition of AKT (unknown origin) at 30 uM relative to control
Sequence of RAC-alpha serine/threonine-protein kinase (Homo sapiens) (P31749 whole entry): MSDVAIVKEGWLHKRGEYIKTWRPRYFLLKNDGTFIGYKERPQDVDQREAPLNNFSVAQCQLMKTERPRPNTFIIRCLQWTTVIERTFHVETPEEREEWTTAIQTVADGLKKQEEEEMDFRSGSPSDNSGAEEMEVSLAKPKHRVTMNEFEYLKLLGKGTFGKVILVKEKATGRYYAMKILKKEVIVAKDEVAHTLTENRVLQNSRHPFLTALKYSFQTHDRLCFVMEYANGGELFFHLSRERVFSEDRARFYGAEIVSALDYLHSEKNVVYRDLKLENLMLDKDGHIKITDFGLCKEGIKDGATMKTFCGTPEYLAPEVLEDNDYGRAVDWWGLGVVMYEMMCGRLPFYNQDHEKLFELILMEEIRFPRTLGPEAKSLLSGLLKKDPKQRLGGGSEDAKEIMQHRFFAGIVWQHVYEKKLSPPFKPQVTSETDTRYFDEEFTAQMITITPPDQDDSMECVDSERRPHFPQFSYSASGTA

[14] = target: Inhibitor of nuclear factor kappa-B kinase subunit beta (Homo sapiens) (UniProt O14920); assay: Inhibition of IKKB (unknown origin) at 30 uM relative to control
Sequence of Inhibitor of nuclear factor kappa-B kinase subunit beta (Homo sapiens) (O14920 whole entry): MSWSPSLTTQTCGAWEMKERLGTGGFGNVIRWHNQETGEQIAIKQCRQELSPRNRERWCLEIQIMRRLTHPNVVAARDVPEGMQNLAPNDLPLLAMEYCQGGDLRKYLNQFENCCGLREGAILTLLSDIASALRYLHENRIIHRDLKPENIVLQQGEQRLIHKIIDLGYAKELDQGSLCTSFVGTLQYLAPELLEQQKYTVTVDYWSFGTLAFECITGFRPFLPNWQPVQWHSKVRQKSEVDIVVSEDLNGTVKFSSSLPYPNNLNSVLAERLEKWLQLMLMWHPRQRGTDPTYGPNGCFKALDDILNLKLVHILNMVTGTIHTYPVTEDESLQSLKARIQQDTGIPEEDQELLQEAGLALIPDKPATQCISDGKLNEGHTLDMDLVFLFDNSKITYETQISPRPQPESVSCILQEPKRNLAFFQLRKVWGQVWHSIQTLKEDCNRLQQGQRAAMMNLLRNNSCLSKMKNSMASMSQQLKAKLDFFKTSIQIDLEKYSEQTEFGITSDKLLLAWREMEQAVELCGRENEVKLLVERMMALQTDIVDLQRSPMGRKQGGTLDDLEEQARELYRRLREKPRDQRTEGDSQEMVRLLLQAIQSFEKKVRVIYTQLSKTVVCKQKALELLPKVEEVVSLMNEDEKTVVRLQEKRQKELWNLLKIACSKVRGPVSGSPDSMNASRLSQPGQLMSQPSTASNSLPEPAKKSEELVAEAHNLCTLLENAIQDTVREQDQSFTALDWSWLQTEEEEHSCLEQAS

AGS [15] = assay: Induction of apoptosis in human AGS cells assessed as late apoptotic cells at 4 uM after 36 hrs by Annexin-V-FITC/propidium iodide staining based flow cytometry (reference value: 1.71%); format: functional
AGS [16] = assay: Induction of apoptosis in human AGS cells assessed as necrotic cells at 4 uM after 36 hrs by Annexin-V-FITC/propidium iodide staining based flow cytometry (reference value: 1.01%); format: functional
AGS [17] = assay: Induction of apoptosis in human AGS cells assessed as early apoptotic cells at 6 uM after 36 hrs by Annexin-V-FITC/propidium iodide staining based flow cytometry (reference value: 4.44%); format: functional
AGS [18] = assay: Induction of apoptosis in human AGS cells assessed as live cells at 8 uM after 36 hrs by Annexin-V-FITC/propidium iodide staining based flow cytometry (reference value: 92.84%); format: functional
AGS [19] = assay: Induction of apoptosis in human AGS cells assessed as early apoptotic cells at 8 uM after 36 hrs by Annexin-V-FITC/propidium iodide staining based flow cytometry (reference value: 4.44%); format: functional
AGS [20] = assay: Induction of apoptosis in human AGS cells assessed as late apoptotic cells at 8 uM after 36 hrs by Annexin-V-FITC/propidium iodide staining based flow cytometry (reference value: 1.71%); format: functional
AGS [21] = assay: Induction of apoptosis in human AGS cells assessed as necrotic cells at 8 uM after 36 hrs by Annexin-V-FITC/propidium iodide staining based flow cytometry (reference value: 1.01%); format: functional
AGS [22] = assay: Induction of apoptosis in human AGS cells assessed as live cells at 10 uM after 36 hrs by Annexin-V-FITC/propidium iodide staining based flow cytometry (reference value: 92.84%); format: functional
AGS [23] = assay: Cell cycle arrest in human AGS cells assessed as accumulation at sub-G1 phase at 4 uM after 24 hrs by propidium iodide staining based flow cytometry; format: functional
In short: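 AGS cells seeded at 1 × 10^5/well and attached 24 h at 37 °C, 5% CO2. Exposed to 4 μM compound for varying times, then fixed in 70% ethanol at −20 °C overnight. Stained with PI/RNase buffer 15–20 min in the dark; 20000 cells per sample read by flow cytometry (488 nm excitation, FL-3 630 nm). Three repeats.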

AGS [24] = assay: Synergistic antiproliferative activity against human AGS cells assessed as combination index constant at 1.25 uM after 48 hrs in presence of 5 nM BTZ by CCK8 assay; format: functional
In short: (§2)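 AGS cells at 6×10^3/well attached for 12 h, then exposed for 48 h to compound, bortezomib, or both at set concentrations. CCK-8 added for 4 h, then OD read at 450 nm. Inhibition rates E used for q = E(combo)/(E1+E2−E1×E2). Triplicate experiments.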

AGS [25] = assay: Synergistic antiproliferative activity against human AGS cells assessed as combination index constant at 1 uM after 48 hrs in presence of 7.5 nM BTZ by CCK8 assay; format: functional; in short: as §2
AGS [26] = assay: Synergistic antiproliferative activity against human AGS cells assessed as combination index constant at 1.25 uM after 48 hrs in presence of 7.5 nM BTZ by CCK8 assay; format: functional; in short: as §2
AGS [27] = assay: Synergistic antiproliferative activity against human AGS cells assessed as combination index constant at 1.5 uM after 48 hrs in presence of 10 nM BTZ by CCK8 assay; format: functional; in short: as §2

O=c1cc(-c2ccc(-c3ccccc3)cc2)c2ccc(N3CCC(NCCc4ccccc4)CC3)cc2o1
pIC50 (A549): 5.67
pIC50 (AGS [1]): 6.12
pIC50 (K562): 5.61
pIC50 (SK-OV-3): 5.48
CC50 at 48 h [2]: 13.5 µM
selectivity ratio [3]: 14 to 18
inhibition [4]: inactive
inhibition (AGS [5]): Active
inhibition [6]: 5.17%
inhibition [7]: 11.5%
inhibition [8]: 6.03%
inhibition [9]: -1.18%
inhibition [10]: 1.01%
inhibition [11]: 9.44%
inhibition [12]: 5.58%
inhibition [13]: 9.87%
inhibition [14]: 1.07%
Activity (AGS [15]): 10.51%
Activity (AGS [16]): 1.03%
Activity (AGS [17]): 45.91%
Activity (AGS [18]): 9.88%
Activity (AGS [19]): 50.39%
Activity (AGS [20]): 35.01%
Activity (AGS [21]): 4.71%
Activity (AGS [22]): 7.4%
Activity (AGS [23]): Active
CI (AGS [24]): 4.34
CI (AGS [25]): 1.13
CI (AGS [26]): 3.1
CI (AGS [27]): 1.35
